pIC50: −log10 of the molar value. Where a name gives a salt, the structure may show the parent alone. The source made the active and inactive calls. The rule behind the calls is not given here.
Key:
Rattus norvegicus = organism: Rattus norvegicus; assay: Displacement of [3H]-BTX-B from neuronal voltage-gated sodium channel in rat cerebral cortex synaptoneurosomes at 40 uM; type: tissue-based
How it was run: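 Single-concentration screen at 40 μM. Rat forebrain membranes with [3H]-batrachotoxin (30–60 Ci/mmol) in 50 mM HEPES pH 7.4 containing 130 mM choline chloride, 37 °C for 60 min. Rapid vacuum filtration onto glass fiber filters, and trapped radioactivity compared with control values to give percent displacement. Aconitine 1 μM as positive control.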

[1] = Displacement of [3H]-BTX-B from neuronal voltage-gated sodium channel in rat cerebral cortex synaptoneurosomes; type: tissue-based
How it was run: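 Rat forebrain membranes incubated with [3H]-batrachotoxin (30–60 Ci/mmol) in 50 mM HEPES pH 7.4 with 130 mM choline chloride, 37 °C, 60 min. Stopped by rapid vacuum filtration onto glass fiber filters, and filter radioactivity compared with control. Percent inhibition at 5–7 concentrations spanning the IC50, each in triplicate. IC50 by Probit analysis of the concentration versus percent binding curve. Aconitine 1 μM as positive control.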

[2] = Lipophilicity, log P of the compound; type: physicochemical; details: octanol/water
How it was run: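 logP calculated with a chemical properties tool, not measured.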

[3] = biological target: Sodium channel protein type 2 subunit alpha (Homo sapiens) (UniProt Q99250); assay: Inhibition of human Nav1.2 channel expressed in HEK293 cells assessed as blocked of sodium current elicited at +10 mV for 12 mins from holding potential -100 mV at 100 uM by patch clamp method; type: cell-based; design: scale not given: the % may be the effect or the level left; details: in the assay text read “12 ms” for “12 mins”
How it was run: (§1)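 Whole-cell patch clamp on HEK293 cells stably expressing human Nav1.2, grown in DMEM/F12 with 10% FBS, penicillin/streptomycin and G418 at 37 °C, 5% CO2. Step to +10 mV for 12 ms from −100 mV holding. Pipette contains CsCl/BAPTA (pH 7.4); bath contains 130 mM NaCl (pH 7.4). DMSO at most 0.3%, 20–22 °C, ≥75% series-resistance compensation. Compound at 100 μM, followed by washout; n = 4.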

[4] = biological target: Sodium channel protein type 2 subunit alpha (Homo sapiens) (UniProt Q99250); assay: Inhibition of human Nav1.2 channel expressed in HEK293 cells assessed as blocked of sodium current elicited at +10 mV for 12 mins from holding potential -100 mV at 100 uM measured after washout by patch clamp method; type: cell-based; details: in the assay text read “12 ms” for “12 mins”; how it was run: as §1

Chain of Sodium channel protein type 2 subunit alpha (Homo sapiens) (Q99250 whole entry, looked up): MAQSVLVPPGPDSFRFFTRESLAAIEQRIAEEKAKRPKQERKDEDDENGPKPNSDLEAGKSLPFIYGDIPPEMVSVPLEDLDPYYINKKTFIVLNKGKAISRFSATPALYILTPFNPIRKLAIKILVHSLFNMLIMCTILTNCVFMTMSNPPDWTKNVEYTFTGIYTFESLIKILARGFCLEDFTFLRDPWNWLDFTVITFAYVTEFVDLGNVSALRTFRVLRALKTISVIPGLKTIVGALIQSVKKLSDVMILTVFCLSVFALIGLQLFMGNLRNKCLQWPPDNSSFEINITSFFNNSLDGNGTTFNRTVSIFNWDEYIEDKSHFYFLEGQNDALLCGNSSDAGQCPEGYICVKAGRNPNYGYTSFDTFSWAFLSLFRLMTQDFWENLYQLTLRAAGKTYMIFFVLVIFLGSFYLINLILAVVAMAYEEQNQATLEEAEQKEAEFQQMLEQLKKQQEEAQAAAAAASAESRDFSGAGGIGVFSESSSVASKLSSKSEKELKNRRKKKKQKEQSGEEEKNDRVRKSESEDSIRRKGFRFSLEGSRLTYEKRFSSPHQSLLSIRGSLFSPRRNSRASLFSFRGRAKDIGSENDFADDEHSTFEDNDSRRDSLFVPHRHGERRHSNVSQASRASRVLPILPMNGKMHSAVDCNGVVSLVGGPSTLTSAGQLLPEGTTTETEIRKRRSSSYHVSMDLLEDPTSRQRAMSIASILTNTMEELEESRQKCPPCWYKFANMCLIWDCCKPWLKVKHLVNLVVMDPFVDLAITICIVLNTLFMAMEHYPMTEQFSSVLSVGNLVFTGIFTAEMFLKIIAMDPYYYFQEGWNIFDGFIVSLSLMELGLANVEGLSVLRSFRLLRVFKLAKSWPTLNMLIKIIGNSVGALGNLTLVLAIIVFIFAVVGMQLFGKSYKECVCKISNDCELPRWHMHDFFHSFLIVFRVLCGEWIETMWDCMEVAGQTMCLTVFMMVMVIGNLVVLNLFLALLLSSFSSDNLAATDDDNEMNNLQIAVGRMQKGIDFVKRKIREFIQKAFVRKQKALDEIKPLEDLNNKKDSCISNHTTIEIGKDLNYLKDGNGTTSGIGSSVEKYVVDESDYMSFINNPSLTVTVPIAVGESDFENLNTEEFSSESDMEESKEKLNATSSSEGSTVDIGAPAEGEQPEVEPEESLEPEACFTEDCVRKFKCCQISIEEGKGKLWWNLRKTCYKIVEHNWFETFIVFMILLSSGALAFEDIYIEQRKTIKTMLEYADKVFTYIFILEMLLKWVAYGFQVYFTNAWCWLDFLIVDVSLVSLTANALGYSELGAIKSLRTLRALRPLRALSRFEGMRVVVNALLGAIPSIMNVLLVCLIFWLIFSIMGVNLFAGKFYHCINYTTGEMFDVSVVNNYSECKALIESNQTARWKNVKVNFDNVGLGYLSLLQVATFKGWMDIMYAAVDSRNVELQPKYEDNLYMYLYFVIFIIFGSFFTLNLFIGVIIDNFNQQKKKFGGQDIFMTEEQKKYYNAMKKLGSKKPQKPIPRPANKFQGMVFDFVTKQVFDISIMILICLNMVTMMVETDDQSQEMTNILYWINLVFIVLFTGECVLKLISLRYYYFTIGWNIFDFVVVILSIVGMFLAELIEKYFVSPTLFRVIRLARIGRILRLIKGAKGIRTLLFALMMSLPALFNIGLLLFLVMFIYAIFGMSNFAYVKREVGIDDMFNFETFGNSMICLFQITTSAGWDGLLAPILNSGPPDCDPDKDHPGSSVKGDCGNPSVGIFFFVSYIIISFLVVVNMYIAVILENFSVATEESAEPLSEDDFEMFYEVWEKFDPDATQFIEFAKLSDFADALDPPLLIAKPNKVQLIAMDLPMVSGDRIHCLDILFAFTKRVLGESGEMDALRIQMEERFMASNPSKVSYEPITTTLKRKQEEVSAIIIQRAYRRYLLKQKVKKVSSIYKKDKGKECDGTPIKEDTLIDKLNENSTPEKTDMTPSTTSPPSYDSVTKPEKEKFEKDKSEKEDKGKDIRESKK

Structure (SMILES)	pIC50 [1]	logP [2]	other results
CCN(CC)CC(=O)Nc1ccc(C2(c3ccccc3)NC(=O)NC2=O)cc1 (stereo unspecified)	–	–	Activity (Rattus norvegicus): 50%
O=C1NC(=O)C2(CCCCc3ccccc32)N1 (stereo unspecified)	3.60	–	–
CCCOc1cc(N)ccc1C(=O)OCCN(CC)CC [PROPOXYCAINE HYDROCHLORIDE]	4.62	2.42	–
CCCCC1(c2ccc(C)cc2)NC(=O)NC1=O (stereo unspecified)	4.02	–	–
CCN(CC)CC(=O)Nc1ccc(C(O)(C(N)=O)c2ccccc2)cc1 (stereo unspecified)	–	–	Activity (Rattus norvegicus): 4%
CC12C(=O)NC(=O)N1CCc1ccccc12 (stereo unspecified)	3.60	–	–
O=C1NC(=O)C2(CCc3ccccc32)N1 (stereo unspecified)	2.68	–	–
CC(CNC1CCCCC1)OC(=O)c1ccccc1 (stereo unspecified) [HEXYLCAINE]	5.15	3.34	–
CCCCC1(c2ccccc2)NC(=O)NC1=O (stereo unspecified)	3.99	–	–
CCCC1(c2ccccc2)NC(=O)NC1=O (stereo unspecified)	3.79	–	–
CCOC(=O)c1ccc(N)cc1 [BENZOCAINE]	3.04	1.39	–
CCN(CC)CC(=O)Nc1c(C)cc(C(O)(C(N)=O)c2ccccc2)cc1C (stereo unspecified)	–	–	Activity (Rattus norvegicus): 16%
CCCNC(C)C(=O)Nc1ccccc1C (stereo unspecified) [PRILOCAINE]	4.27	2.18	–
CCCCCCCC1(c2ccccc2)NC(=O)NC1=O (stereo unspecified)	5.30	–	–
CCOc1ccc(C(=O)OCCN(CC)CC)cc1 [PARETHOXYCAINE]	4.62	2.74	–
CCCCNc1ccc(C(=O)OCCN(C)C)cc1 [TETRACAINE]	–	3.27	–
CCCCCCC1(c2cc(C)c(NC(=O)CN(CC)CC)c(C)c2)NC(=O)NC1=O (stereo unspecified)	–	–	Activity (Rattus norvegicus): 68%
O=C1C(c2ccccc2)N2CCCCN1C2=O (stereo unspecified)	3.15	2.01	–
O=C1NC(=O)C(c2ccccc2)(c2ccccc2)N1 [PHENYTOIN]	4.40	–	–
COC(=O)[C@H]1[C@@H](OC(=O)c2ccccc2)C[C@@H]2CC[C@H]1N2C [COCAINE]	4.31	1.82	–
CCCN(CC)C(CC)C(=O)Nc1c(C)cccc1C (stereo unspecified) [ETIDOCAINE]	–	3.87	–

Structure (SMILES)	pIC50 [1]	logP [2]	other results
CCCCCCCC1(c2cc(C)c(NC(=O)CN(CC)CC)c(C)c2)NC(=O)NC1=O (stereo unspecified)	–	–	Activity (Rattus norvegicus): 71%
CCCCCCCCCC1(c2cc(C)c(NC(=O)CN(CC)CC)c(C)c2)NC(=O)NC1=O (stereo unspecified)	–	–	Activity (Rattus norvegicus): 69%
CCN(CC)CC(=O)Nc1c(C)cc(C2(c3ccccc3)NC(=O)NC2=O)cc1C (stereo unspecified)	–	–	Activity (Rattus norvegicus): 49%
CCCCC1(c2ccccc2C)NC(=O)NC1=O (stereo unspecified)	3.65	–	–
O=C1NC(=O)C2(CCCc3ccccc32)N1 (stereo unspecified)	3.07	–	–
CC1CCCCN1CCCOC(=O)c1ccccc1 (stereo unspecified) [PIPEROCAINE]	4.89	3.01	–
CCCCOc1cc(C(=O)NCCN(CC)CC)c2ccccc2n1 [DIBUCAINE]	–	3.77	–
CCN1C(=O)NC(=O)C1(C)c1ccccc1 (stereo unspecified)	3.14	–	–
CCCCCCCCC1(c2ccccc2)NC(=O)NC1=O (stereo unspecified)	5.30	4.96	–
CCCCCCCC(O)(C(N)=O)c1ccccc1 (stereo unspecified)	5.05	–	–
CCN(CC)CCOC(=O)c1ccc(N)cc1 [PROCAINE]	3.96	2.53	–
CCCCCCCCCC(O)(C(N)=O)c1cc(C)c(NC(=O)CN(CC)CC)c(C)c1 (stereo unspecified)	–	–	Activity (Rattus norvegicus): 63%
CCCCCC1(c2ccccc2)NC(=O)N(C)C1=O (stereo unspecified)	4.41	2.96	–
CCCCC1(c2cccc(C)c2)NC(=O)NC1=O (stereo unspecified)	4.24	–	–
CCCCCCCC(O)(C(N)=O)c1cc(C)c(NC(=O)CN(CC)CC)c(C)c1 (stereo unspecified)	–	–	Activity [3]: 67.7%; Activity [4]: inactive; Activity (Rattus norvegicus): 83%
O=C1NC(=O)C2(CCCCCc3ccccc32)N1 (stereo unspecified)	3.60	–	–
CCCOc1ccc(C(=O)OCCN(CC)CC)cc1N [PROPARACAINE]	5.70	2.42	–
O=C1NC(=O)C(c2ccccc2)(C2CCCCC2)N1 (stereo unspecified)	4.24	–	–
CCCCCCC1(c2ccccc2)NC(=O)NC1=O (stereo unspecified)	4.89	–	–
O=C1C(c2ccccc2)N2CCCCCN1C2=O (stereo unspecified)	3.37	2.51	–
